The source made the active and inactive calls. No cut-off for these calls is given here.
Legend:
Mus musculus [1] = species: Mus musculus; assay: Analgesic activity in mouse by Eddy hot-plate method; format: functional
Mus musculus [2] = assay: Analgesic activity in sc dosed mouse by Eddy hot-plate method; format: functional
Rhesus monkey [3] = assay: Psychotomimetic activity in morphine-dependent nonwithdrawn rhesus monkey assessed as antagonist activity by measuring precipitation of withdrawal symptoms at 2 to 4 mg/kg; format: organism-based, Macaca mulatta; parameters: dose 2-4 mg/kg; details: in vivo
Rhesus monkey [4] = assay: Toxicity in rhesus monkey assessed as physical drug dependence liability at 2 to 4 mg/kg by single dose suppression analysis; format: organism-based, Macaca mulatta; parameters: dose 2-4 mg/kg; details: in vivo
Outline: (§1)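 Rhesus monkeys addicted to morphine; single-dose suppression study scoring whether the test dose supports morphine dependence, i.e. suppresses withdrawal signs. Dose range 2-4 or 2-8 mg/kg, as given in each line.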

Rhesus monkey [5] = assay: Psychotomimetic activity in morphine-dependent nonwithdrawn rhesus monkey assessed as antagonist activity by measuring precipitation of withdrawal symptoms at 2 to 8 mg/kg; format: organism-based, Macaca mulatta; parameters: dose 2-8 mg/kg; details: in vivo
Rhesus monkey [6] = assay: Toxicity in rhesus monkey assessed as physical drug dependence liability at 2 to 8 mg/kg by single dose suppression analysis; format: organism-based, Macaca mulatta; parameters: dose 2-8 mg/kg; details: in vivo; outline: as §1

| Structure (SMILES) | ED50 (Mus musculus [1]) | further results |
| --- | --- | --- |
| CN1CCC2CC1Cc1ccccc12 (configuration not stated) | 11.2 mg/kg |  |
| CC1CCN(C)CCc2ccc(O)cc21 (configuration not stated) | 12.5 mg/kg |  |
| C=CCN1CCC2CC(C1)c1ccccc12 (configuration not stated) | 19.4 mg/kg |  |
| CN1CCC2CC(C1)c1ccccc12 (configuration not stated) | 4.2 mg/kg | ED50 (Mus musculus [2]): 8.2 mg/kg; Activity (Rhesus monkey [3]): Non-toxic; Activity (Rhesus monkey [4]): Non-toxic |
| c1ccc2c(c1)C1CCNCC2C1 (configuration not stated) | 4.9 mg/kg | ED50 (Mus musculus [2]): 6.1 mg/kg; Activity (Rhesus monkey [5]): Non-toxic; Activity (Rhesus monkey [6]): Non-toxic |
| CN1CC[C@]23c4c5ccc(O)c4O[C@H]2[C@@H](O)C=C[C@H]3[C@H]1C5 [MORPHINE] | 1.2 mg/kg |  |
| COc1ccc2c3c1O[C@H]1[C@@H](O)C=C[C@H]4[C@@H](C2)N(C)CC[C@@]341 [CODEINE] | 7.5 mg/kg |  |
| CN1CC[C@@H]2CC1Cc1ccc(O)cc12 | 4.5 mg/kg |  |
| c1ccc(CCN2CCC3CC(C2)c2ccccc23)cc1 (configuration not stated) | 8.8 mg/kg |  |
| CCCN1CCC2CC(C1)c1ccccc12 (configuration not stated) | 16.2 mg/kg |  |
| CC(C)=CCN1CCC2CC(C1)c1ccccc12 (configuration not stated) | inactive |  |

Source: ChEMBL document CHEMBL3244196, “Synthesis and analgetic activity of 1,2,3,4,5,6-hexahydro-1,6-methano-3-benzozocines” (J Med Chem, 1978)
